In ChEMBL document CHEMBL1121845, “Synthesis and antitumor activity of cysteinyl-3,4-dihydroxyphenylalanines and related compounds” (1981) one finds inhibition, T/C and Weight change data, which are given here for 16 molecules.

The structures appear in SMILES notation.

Assay [1] relates to Don. Description: Growth inhibition of Don-6 cell lines at 1.0 mM concentration. The format is functional. As to conditions: Cricetulus griseus. Summed up:
(§1)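 YT-nu (human neuroblastoma) or Don-6 (Chinese hamster fibroblast) cells in McCoy's 5A with 15% FCS, attached 24 h. Washed, then exposed 1 h at 37 °C to drug at 1 or 0.1 mM in Hanks' BSS. Grown 48 h more in medium, trypsinized and Coulter-counted. % growth inhibition relative to parallel drug-free controls.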

Assay [2] concerns YT-NU. Kind of assay: Growth inhibition of YT-nu cell lines at 1.0 mM concentration. The format is functional. Conditions: Homo sapiens. Summed up:
as §1

Assay [3] deals with YT-nu neuroblastoma (Homo sapiens). Kind of assay: Compound was tested for growth inhibition of YT-nu cell lines at 0.1 mM concentration.
For assay [4], the system named is Don-6 fibroblast (Cricetulus griseus). Kind of assay: Compound was tested for growth inhibition of Don-6 cell lines at 0.1 mM concentration.
In assay [5] the test system is Mus musculus. Kind of assay: Compound was tested for antitumor activity against the L1210 leukemia in mice at dose of 500(mg/kg)/day intraperitoneally per day. The format is functional. Summed up:
(§2)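 L1210 leukemia: young C57BL/6 × DBA/2 F1 male mice, about 20 g, 10 per group, inoculated ip with 1 × 10^6 leukemia cells on day 0. Drug given in 0.9% NaCl ip once daily for 7 days starting day 1. Read-out is %T/C = median survival time of treated/control × 100; weight change averaged between days 1 and 5.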

The test system of assay [6] is Mus musculus. Description: Compound was tested for antitumor activity against the L1210 leukemia in mice at dose of 1000 mg/kg/day intraperitoneally per day. The format is functional. Conditions: route intraperitoneal.
Assay [7] concerns Mus musculus. Kind of assay: Compound was tested for antitumor activity against the B-16 melanoma in mice at dose of 1000 mg/kg/day intraperitoneally per day. The format is functional. Conditions: route intraperitoneal.
The test system of assay [8] is Mus musculus. Description: Compound was tested for antitumor activity against the B-16 melanoma in mice at dose of 500(mg/kg)/day intraperitoneally per day. The format is functional. Summed up: (§3)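 B-16 melanoma: young C57BL/6 × DBA/2 F1 male mice, about 20 g, 10 per group, inoculated ip with 5 × 10^6 melanoma cells on day 0. Drug given in 0.9% NaCl ip once daily for 12 days starting day 1. Read-out is %T/C = median survival time of treated/control × 100; weight change averaged between days 1 and 5.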

In assay [9] the test system is Mus musculus. Description: Compound was tested for antitumor activity against the L1210 leukemia in mice at dose of 500 mg/kg intraperitoneally per day. As to conditions: route intraperitoneal. The format is functional. Summed up:
as §2

For assay [10], the system named is Don. Description: Compound was tested for growth inhibition of Don-6 cell lines at 0.1 mM concentration. The format is functional. As to conditions: Cricetulus griseus. Summed up:
as §1

For assay [11], the system named is Mus musculus. Description: Compound was tested for antitumor activity against the L1210 leukemia in mice at dose of 400(mg/kg)/day intraperitoneally per day. The format is functional. An outline of the steps: as §2
Assay [12] deals with Mus musculus. Description: Compound was tested for antitumor activity against the L1210 leukemia in mice at dose of 800(mg/kg)/day intraperitoneally per day. The format is functional. Summed up:
as §2

Assay [13] concerns Mus musculus. Kind of assay: Compound was tested for antitumor activity against the B-16 melanoma in mice at dose of 400(mg/kg)/day intraperitoneally per day. The format is functional. An outline of the steps:
as §3

Assay [14] deals with Mus musculus. Kind of assay: Compound was tested for antitumor activity against the B-16 melanoma in mice at dose of 800(mg/kg)/day intraperitoneally per day. The format is functional. An outline of the steps: as §3
In assay [15] the test system is YT-NU. Description: Compound was tested for growth inhibition of YT-nu cell lines at 0.1 mM concentration. The format is functional. Conditions: Homo sapiens. An outline of the steps: as §1
Assay [16] relates to Mus musculus. Description: Compound was tested for antitumor activity against the L1210 leukemia in mice at dose of 300(mg/kg)/day intraperitoneally per day. The format is functional. An outline of the steps: as §2
The test system of assay [17] is Mus musculus. Description: Compound was tested for antitumor activity against the B-16 melanoma in mice at dose of 300(mg/kg)/day intraperitoneally per day. The format is functional. An outline of the steps:
as §3

Assay [18] concerns Mus musculus. Description: Compound was tested for antitumor activity against the L1210 leukemia in mice at dose of 100(mg/kg)/day intraperitoneally per day. The format is functional. An outline of the steps: (§4)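 Male C57BL/6 × DBA/2 F1 mice, about 20 g, 10 per group, inoculated ip with 1 × 10^6 L1210 cells on day 0. From day 1, drug in 0.9% NaCl given ip once daily for 7 days. Weight change recorded between days 1 and 5. Activity expressed as %T/C = median survival time of treated over control × 100.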

The test system of assay [19] is Mus musculus. Kind of assay: Compound was tested for antitumor activity against the B-16 melanoma in mice at dose of 100(mg/kg)/day intraperitoneally per day. The format is functional. An outline of the steps:
as §3

For assay [20], the system named is Mus musculus. Description: Compound was tested for antitumor activity against the L1210 leukemia in mice at dose of 250 mg/kg intraperitoneally per day. Conditions: route intraperitoneal. The format is functional. Summed up: as §2
Assay [21] concerns Mus musculus. Description: Compound was tested for antitumor activity against the L1210 leukemia in mice at dose of 150(mg/kg)/day intraperitoneally per day. The format is functional. Summed up: as §4

In general, inhibition refers to the relative decrease from the control value, in per cent. Higher therefore signals a strong effect. As to `NC(CSc1ccccc1O)C(=O)O` (centres undefined), the inhibition at 1000 µM in the assay with Don [1] was determined as 5%; with YT-NU [2] it was 51%.
Turning to `Cc1ccc(O)c(O)c1`, the results for the inhibition at 1000 µM in the assay on Don [1] and in the assay on YT-NU [2] were 76% and 93%, respectively. In addition, the inhibition at 100 µM in [3] stood at 48%; in assay [4], 33%.
The term T/C denotes the result in the treated group divided by that in the control group, in per cent. Take `NC(CSc1cc(CC(N)C(=O)O)cc(O)c1O)C(=O)O` (centres undefined): the inhibition at 1000 µM in the assay on Don [1] came out at 11%; in the assay with YT-NU [2] it was 59%. In addition, the T/C in the assay with Mus musculus [5] came to 131%; in the assay on Mus musculus [6], 150%; in the assay on Mus musculus [7], 127%; with Mus musculus [8], 108%. For the same molecule, the Weight change was 1.7 g with Mus musculus [6], 2.1 g in the assay on Mus musculus [7], 2.6 g in the assay with Mus musculus [8] and 1.7 g in the assay with Mus musculus [9].
With `NC(CSc1nc(CC(N)C(=O)O)c[nH]1)C(=O)O` (centres undefined), the inhibition at 1000 µM with Don [1] turned out to be 0%; in the assay with YT-NU [2] it was 7%.
On the same counts, the results for `NC(CSc1cc(O)c(O)cc1CC(N)C(=O)O)C(=O)O` (centres undefined) are 41% and 61%.
Consider `Cc1cc(O)c(O)c(SCC(N)C(=O)O)c1` (centres undefined), for which the inhibition at 100 µM turned out to be 25% in the assay on Don [10] and 44% in the assay on YT-NU [15]. Further, the inhibition at 1000 µM in the assay with Don [1] stood at 82%; in the assay on YT-NU [2] it was 84%. Moreover, the T/C is listed as 143% in the assay on Mus musculus [11], 143% in the assay with Mus musculus [12], 100% in the assay on Mus musculus [13] and 126% in the assay on Mus musculus [14]. The Weight change in the assay with Mus musculus [11] is recorded as 1.6 g; in the assay on Mus musculus [12], 0.5 g; with Mus musculus [13], 0.7 g; in the assay on Mus musculus [14], -0.4 g.
On to `NC(CSc1ccc(SCC(N)C(=O)O)c(O)c1O)C(=O)O` (centres undefined), for which the values for the inhibition at 1000 µM in the assay on Don [1] and in the assay on YT-NU [2] were 30% and 40%, respectively.
Regarding `NC(CSc1ccc(O)c(O)c1)C(=O)O` (centres undefined), the inhibition at 100 µM was 69% in the assay on Don [10] and 71% with YT-NU [15]. In addition, the results for the inhibition at 1000 µM with Don [1] and with YT-NU [2] were 81% and 76%, respectively. Moreover, the T/C with Mus musculus [5] worked out at 150%; in the assay on Mus musculus [16], 138%; in the assay with Mus musculus [17] it was 114%; in the assay with Mus musculus [8] it was 95%; with Mus musculus [18], 113%; in the assay with Mus musculus [19], 109%. For the same molecule, the Weight change is -1 g in the assay on Mus musculus [5]; 0.5 g with Mus musculus [16]; -1.3 g in the assay on Mus musculus [17]; -1.5 g in the assay on Mus musculus [8]; 1.4 g in the assay on Mus musculus [18]; 1.8 g in the assay with Mus musculus [19].
With `NC(CSc1c(CC(N)C(=O)O)ccc(O)c1O)C(=O)O` (centres undefined), the inhibition at 1000 µM is 0% with Don [1] and 35% in the assay with YT-NU [2].
In turn, `NC(CSc1ccc(O)cc1)C(=O)O` (centres undefined) showed an inhibition at 1000 µM in the assay with Don [1] of 5%. In the assay with Mus musculus [20], this molecule had a T/C of 100% and a Weight change of 3 g. The same molecule registered an inhibition at 1000 µM in the assay on YT-NU [2] of 36%.
For the molecule `NC(CSc1cc(CC(N)C(=O)O)c(SCC(N)C(=O)O)c(O)c1O)C(=O)O` (centres undefined), the inhibition at 1000 µM was 44% in the assay with Don [1] and 56% with YT-NU [2].
As to `NC(CSc1cc(CC(N)C(=O)O)ccc1O)C(=O)O` (centres undefined), the inhibition at 1000 µM in the assay with Don [1] was 5%; in the assay on YT-NU [2], 7%.
As for `NC(CSc1cccc(O)c1O)C(=O)O` (centres undefined), the inhibition at 1000 µM with Don [1] was found to be 32%; with YT-NU [2], 20%.
Turning to `Cl.Cl.NCCSc1cc(CCN)cc(O)c1O`, the values for the inhibition at 1000 µM in the assay on Don [1] and with YT-NU [2] were 83% and 65%, respectively. Further, the T/C in the assay on Mus musculus [21] worked out at 88%; in the assay with Mus musculus [18], 100%. Also, the Weight change with Mus musculus [21] was -2.1 g; with Mus musculus [18] it was 1.1 g. In addition, the inhibition at 100 µM was found to be 48% in [3] and 73% in assay [4].
On to `NCCc1ccc(O)c(O)c1` [DOPAMINE], for which the inhibition at 1000 µM was 30% in the assay on Don [1] and 40% with YT-NU [2].
Turning to `N[C@@H](Cc1ccc(O)c(O)c1)C(=O)O` [LEVODOPA], the inhibition at 1000 µM with Don [1] was 6%; with YT-NU [2], 24%.
